# dFosB act = enhances mouse delta FosB homodimer DNA binding. P13346. purified delta FosB, TAMRA-CDK5 oligo fluorescence polarization; percent of positive-control signal above neutral wells. activation, % at 25 µM. 340,000 tested, 0.99% active. AID 493131;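 active = mean activation above about 17%, with every replicate also reaching it, limit read from the data, passing the limit was not always enough; inconclusive = only one of the two conditions met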
# RAD54 inh = inhibitors of human RAD54 branch migration | AID 602329 | inhibition, % at 10.4 µM | RAD54 Holliday junction branch migration, FAM/BHQ fluorescence | 360,000 tested, 0.14% active;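 active = mean normalized replicate activity at least 40 and at least half of replicates scoring 40 or more; inconclusive = only one of the two criteria met; inactive = mean below 40 and under half of replicates reaching 40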;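 also: 0% = median of neutral control wells and 100% = median of positive control wells; inhibitors cause a drop in the FAM fluorescence signal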
# Target sequence (Q92698 whole entry, looked up): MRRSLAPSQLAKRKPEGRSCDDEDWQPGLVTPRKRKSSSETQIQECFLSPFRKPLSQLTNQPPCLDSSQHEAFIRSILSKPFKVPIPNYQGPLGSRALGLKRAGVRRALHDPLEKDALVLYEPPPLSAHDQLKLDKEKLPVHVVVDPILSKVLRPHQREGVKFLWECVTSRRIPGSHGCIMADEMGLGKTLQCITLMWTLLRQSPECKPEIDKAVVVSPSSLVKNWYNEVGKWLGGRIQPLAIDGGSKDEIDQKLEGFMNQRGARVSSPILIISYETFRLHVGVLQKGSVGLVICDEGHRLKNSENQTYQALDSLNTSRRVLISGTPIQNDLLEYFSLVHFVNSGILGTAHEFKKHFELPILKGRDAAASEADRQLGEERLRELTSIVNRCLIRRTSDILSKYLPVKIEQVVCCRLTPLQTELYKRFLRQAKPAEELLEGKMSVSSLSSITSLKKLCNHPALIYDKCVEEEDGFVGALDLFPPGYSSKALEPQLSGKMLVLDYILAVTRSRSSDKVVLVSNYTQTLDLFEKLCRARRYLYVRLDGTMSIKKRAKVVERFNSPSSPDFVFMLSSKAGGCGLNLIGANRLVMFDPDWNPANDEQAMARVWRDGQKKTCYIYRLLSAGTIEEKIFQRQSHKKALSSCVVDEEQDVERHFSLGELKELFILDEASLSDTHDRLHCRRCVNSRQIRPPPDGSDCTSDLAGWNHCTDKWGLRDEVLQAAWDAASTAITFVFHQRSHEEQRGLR
# PvdQ inh = P. aeruginosa PvdQ acylase inhibition | purified PvdQ acylase, fluorescence plate reader | inhibition, % at 10 µM | 340,000 tested, 0.063% active | AID 488965; in the data active = inhibition above about 30%, passing the limit was not always enough; inconclusive = no clear call, values can overlap the other calls;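 also: 0% = vehicle neutral wells and 100% = reference inhibitor wells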
# SR-BI DiI inh = blocks mouse SR-BI lipid uptake from DiI-HDL; ldlA[mSR-BI] CHO cells, DiI-HDL uptake fluorescence, 3 h; inhibition, % at 12.5 µM; Q61009; AID 488896; 320,000 tested, 0.96% active;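 active = mean replicate inhibition of at least 70% and a set share of replicates each scoring 70 or more; inconclusive = meets just one of the two criteria; inactive = fails both criteria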;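 also: 0% = median of neutral control wells and 100% = median of positive control wells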
# SR-BI uptake up = activators of SR-BI mediated HDL lipid uptake; CHO ldlA[mSR-BI] cells, DiI-HDL uptake fluorescence, 3 h; 100 = double the neutral-control signal; activation, % at 12.5 µM; 320,000 tested, 0.096% active; AID 504775;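 active = mean replicate activation of at least 60% and every replicate at or above 60%; inconclusive = mean or all-replicate condition met, but not both; inactive = mean below 60% and not all replicates reaching 60%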;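 also: 0% = median plate neutral-control signal and 100% = twice that signal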
#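 Assay system: LDL receptor-deficient CHO ldlA cells overexpressing murine SR-BI / Medium: BSA-supplemented, HEPES-buffered Ham's F12, pH 7.4 / Probe or stimulus: DiI-labelled HDL at 10 µg/mL final / Timing: compound with DiI-HDL co-incubation, 3 h at 37 °C / Technique: bottom-read cell fluorescence after medium removal, ex 550/em 595 nm / Measure: HDL uptake via cellular fluorescence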
# S100A4 MyoIIA = inhibitors of human S100A4 binding to myosin IIA peptide; 360,000 tested, 0.14% active; S100A4/TAMRA-MyoIIA peptide fluorescence polarization; inhibition, % at 10.7 µM;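 active = mean inhibition of at least 70% across replicates, with every replicate also reaching that level; inconclusive = mean inhibition reaches 70% but some replicates fall short; inactive = mean inhibition below 70%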
#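 Material: S100A4 monomer (human). Medium: Calcium-containing HEPES buffer, pH 7.2. Probe or stimulus: labelled myosin peptide probe, 5 nM. Compound dosing: one concentration per compound. Timing: polarization read 5 min after assay mix addition, stable 5–60 min. Benchmarks: DMSO as neutral control, TFP as positive control.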
# DiI quench = quenches DiI-HDL fluorescence, an SR-BI assay artifact; shares compounds with SR-BI DiI inh; cell-free DiI-HDL fluorescence quenching, 30 min; AC50, µM (top dose mostly 35 µM), inactives show at the highest dose activity change, negative = quenching; 470 tested, 20% active; AID 540326;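 active = quenching, a falling signal, with AC50 below a set limit tied to the top valid dose, actives reach about 32 µM in these data; inconclusive = no clear call, values can overlap the other calls; inactive = rising signal, and the rest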
# * = called active by the depositor; ? = inconclusive; · = not tested or not shown. This is a sample that favours compounds with a hit; in the whole collection about 1.6% have one here.
SMILES,dFosB act,RAD54 inh,PvdQ inh,SR-BI DiI inh,SR-BI uptake up,S100A4 MyoIIA,DiI quench
C[C@H]1CN([C@@H](C)CO)C(=O)Cc2cc(NS(=O)(=O)c3ccccc3)ccc2O[C@@H]1CN(C)Cc1ccc(-c2ccccc2)cc1,·,-5,·,·,·,-1,·
Cc1ccc(CNC(=O)c2ccc(N3CCC4(CC3)CC(c3cccc(Br)c3)=NO4)c([N+](=O)[O-])c2)cc1,0,8,8,81*,-81,7,-2%
CN1c2ccc(-c3ccc(C#N)cc3)cc2[C@@H]2[C@@H](CCN2C(=O)c2cccc(F)c2)[C@H]1CO,·,3,·,·,·,-3,·
Cn1cnc(S(=O)(=O)N2C[C@@H](O)COC[C@@H]3O[C@H](CC(=O)NC4Cc5ccccc5C4)CC[C@H]32)c1,·,6,·,·,·,1,·
COc1ccc(OC)c2[nH]c(C(=O)N3CCC(C(=O)O)CC3)cc12,-7,-15,-15,75*,-75,-1,-4%
Cc1onc(-c2c(Cl)cccc2Cl)c1NC(=O)NN(C)C,7,-1,7,-10,10,-1,·
COc1cc(/C=N/NC(=O)Cc2csc(C)n2)ccc1OCC(C)C,-3,·,-6,82*,-82,-2,-2%
COCCCN(C(=O)c1ccco1)c1nc(-c2ccc(OC)cc2)cs1,-9,0,-17,111*,-111,-1,-1%
CC(C)(C)OC(=O)N1CSC[C@H]1C(=O)NC[C@H](CC(=O)O)c1ccc(Cl)cc1,-3,-11,-14,78*,-78,8,-4%
O=C(Nc1ccc(-c2csc(Nc3ccc(Cl)cc3)n2)cc1)c1cccc(C(F)(F)F)c1,·,·,·,·,·,3,·
COCCNC(=O)C[C@H]1CC[C@@H]2[C@H](COc3ccc(NC(C)=O)cc3C(=O)N2C)O1,·,-9,·,·,·,·,·
CCOC(=O)N1CCN(C(=O)C2CCN(C(=O)Nc3ccccc3)CC2)CC1,0,·,-10,74*,-74,5,-1%
CCS(=O)(=O)N1CCC2(CC1)CN(S(=O)(=O)c1ccccc1)[C@@H](CO)c1c2c2ccc(OC)cc2n1C,·,·,·,·,·,4,·
COc1cc(NC(=O)C2CC(c3c(F)cccc3Cl)=NO2)c(OC)cc1Cl (stereo unspecified),-4,-9,-13,82*,-82,-13,0%
COc1ccc(C(=O)Nc2ccc(N3CCN(C(=O)c4ccccc4C)CC3)cc2)cc1,-4,-3,3,63,-63,6,·
CN(C(=O)c1cc(-n2cnnc2)ccc1Cl)c1ccccc1,-2,·,-2,-11,11,·,-3%
CC(C)CN(CC(C)C)C(=O)COn1nnc2ccc(S(=O)(=O)N3CCOCC3)cc21,-12,-7,4,70*,-70,6,-5%
C[C@H](CO)N1C[C@H](C)[C@@H](CN(C)C(=O)CN(C)C)Oc2cc(-c3cccnc3)ccc2S1(=O)=O,·,-1,·,·,·,10,·
O=C(Nc1ccccc1)NC1CC2CCC(C1)N2Cc1nnnn1Cc1ccc2c(c1)OCO2 (stereo unspecified),-7,8,-1,?,-71,·,1%
CCc1ccc(OCC(O)CN2CCC(CN3C(=O)c4cccc5cccc(c45)C3=O)CC2)cc1 (stereo unspecified),3,·,-9,26,-26,·,·
Cc1ccc(S(=O)(=O)Nc2ccccc2F)cc1C(=O)NNC(=O)c1ccccc1O,-1,0,-13,8,-8,-2,·
O=C(COC(=O)Cc1ccc(Cl)cc1)NCc1ccc2c(c1)OCO2,-2,7,4,0,0,1,·
COc1cc(NC(=O)c2cc(-n3cnnc3)ccc2Cl)cc(OC)c1,-2,3,0,44,-44,·,-2%
Cc1ccc(-c2nn(-c3ccccc3)cc2/C=C/C(=O)OCC(=O)NC2CC2)o1,0,·,5,72*,-72,-7,11%
O=C1C2CCCN2C(=O)N1CCCN1CCN(c2ccc([N+](=O)[O-])cc2)CC1 (stereo unspecified),1,7,-13,94*,-94,4,-2%
SMILES,dFosB act,RAD54 inh,PvdQ inh,SR-BI DiI inh,SR-BI uptake up,S100A4 MyoIIA,DiI quench
COc1ccccc1C(=O)NCCn1cc(SCC(=O)Nc2nnc(C)s2)c2ccccc21,-9,7,-8,44,-44,-9,0%
Cc1ccc(C(=O)N/C(=C\c2ccc(-c3ccc(Br)cc3)o2)C(=O)NCCCN(C)C)cc1,?,·,-10,-3,3,-1,·
COc1ccc(CCn2c(C)cc(C(=O)CSc3nc(N)cc(=O)[nH]3)c2C)cc1,0,3,-11,81*,-81,·,1%
Cc1cc(N2CCCC2)nc2ccc(NC(=S)NCCCOC(C)C)cc12,3,·,-7,12,-12,-2,·
OC1CCN(c2cc(-c3ccccc3)nc3cc(-c4ccc(F)cc4)nn23)CC1,-4,·,-8,72*,-72,6,6%
CCCNC(=O)N1CC[C@@H]2[C@H]1c1cc(-c3ccccc3)ccc1N(C)[C@H]2CO,·,4,·,·,·,-22,·
Cc1ncc(CO)c(/C=N/NC(=O)c2ccc(O)cc2)c1O,-1,6,26,36,-36,·,·
C[C@@H]1CN([C@@H](C)CO)C(=O)c2cccc(NC(=O)c3ccncc3)c2O[C@H]1CN(C)Cc1ccc(Cl)c(Cl)c1,·,-7,·,·,·,9,·
C[C@@H]1CN([C@H](C)CO)C(=O)c2cccc(NS(=O)(=O)c3ccc(Cl)cc3)c2O[C@@H]1CN(C)Cc1ccncc1,·,5,·,·,·,-5,·
CCOC(=O)C1=C(C)NC(=S)NC1c1ccc(OCC(=O)N2CCCCCC2)c(OC)c1 (stereo unspecified),-7,-6,12,?,-71,3,·
Cc1noc(C)c1S(=O)(=O)Nc1ccc2c(c1)CC(=O)N([C@@H](C)CO)C[C@H](C)[C@@H](CN(C)S(=O)(=O)c1ccc(F)cc1)O2,·,-1,·,·,·,12,·
O=C(N[C@@H]1C/C=C\C[C@H](CC(=O)N(CCO)Cc2ccccc2)C(=O)NC[C@@H](c2ccccc2)OC1=O)OCC1c2ccccc2-c2ccccc21,-5,-2,-13,85*,-85,11,1%
COc1cc(OC)cc(C(=O)N[C@H](C(=O)Nc2nc(-c3cc(OC)ccc3OC)cs2)C(C)C)c1,-4,·,7,?,-71,6,-1%
COc1ccccc1/C=N/NC(=O)c1ccc(=O)n(C)c1,-9,·,11,35,-35,·,·

# Screens deposited in PubChem BioAssay by Broad Institute.
